Data on 6 molecules can be found in ChEMBL document CHEMBL1821632 (2011).

The source made the active and inactive calls. No cut-off for these calls is given here.

Experiment [1] deals with Sperm. Kind of experiment: Antifertility activity against goat epididymis sperm cells assessed as inhibition of sperm motility at 1.25 mM after 1 hr by Sander-Cramer test. Type of experiment: functional. The settings on record: Capra hircus. The essentials: (§1)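 Sperm came from the cauda epididymis of goats. Tissue pieces were allowed to settle out, and the cells were washed, pelleted and resuspended in buffer. Cells were diluted in Dulbecco buffer (control) or in 1.25 mM drug solution. Motility was scored by the Sander-Cramer method, examining at least six microscope fields per slide at 1 h and 2 h of incubation.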

Experiment [2] relates to Lipid bilayer. Kind of experiment: Binding affinity to dipalmitoyl phosphatidyl choline lipid bilayer assessed as decrease in main transition temperature at compound to lipid molar ratio of 1:5 by DSC technique. An outline of the steps: (§2)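 DPPC bilayers carried additive at additive:lipid molar ratios of 0:100, 1:5, 1:2 or 1:1. Samples were degassed under vacuum and scanned by DSC from 20 to 60 °C at 10 °C/h. The pre-transition and main transition (Tm) temperatures were read from the thermograms and compared with the additive-free lipid.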

For experiment [3], the system named is Lipid bilayer. The experiment can be described thus: Binding affinity to dipalmitoyl phosphatidyl choline lipid bilayer assessed as decrease in main transition temperature by DSC technique. In general terms: DSC measures the heat that a sample takes up or gives off during a temperature scan.
Experiment [4] concerns Lipid bilayer. The experiment can be described thus: Binding affinity to dipalmitoyl phosphatidyl choline lipid bilayer assessed as decrease in pre-transition temperature at compound to lipid molar ratio of 1:5 by DSC technique. The essentials:
as §2

Experiment [5] concerns Lipid bilayer. The experiment can be described thus: Binding affinity to dipalmitoyl phosphatidyl choline lipid bilayer assessed as decrease in pre-transition temperature by DSC technique.
Experiment [6] deals with Lipid bilayer. The experiment can be described thus: Binding affinity to dipalmitoyl phosphatidyl choline lipid bilayer assessed as decrease in main transition temperature at compound to lipid molar ratio of 1:1 by DSC technique. The essentials:
as §2

For experiment [7], the system named is Lipid bilayer. Kind of experiment: Binding affinity to dipalmitoyl phosphatidyl choline lipid bilayer assessed as decrease in pre-transition temperature at compound to lipid molar ratio of 1:1 by DSC technique. An outline of the steps: as §2
The test system of experiment [8] is Sperm. Kind of experiment: (§3) Antifertility activity against goat epididymis sperm cells assessed as loss of sperm motility at 1.25 mM by Sander-Cramer test. In kind it is functional. To be noted: Capra hircus. The essentials: as §1
A short description of experiment [9]: as §3. Type of experiment: functional, Capra hircus. An outline of the steps: as §1

Consider `CCOC(=O)C1=C(C)NC(C)=C(C(=O)OCC)C1c1ccc(O)cc1`, for which, in experiment [1], the inhibition entry was “Active”. Also, the Tm in experiment [2], in experiment [3] and in [6] was 4.25 °C throughout. Further, the outcome in experiment [4], in experiment [5] and in [7] was Active.
On to `CCOC(=O)C1=C(C)NC(C)=C(C(=O)OCC)C1c1ccccc1O`, for which the outcome in [4], in [5] and in [7] was Active. The inhibition result in [8] is “Active”.
In the case of `CCOC(=O)C1=C(C)NC(C)=C(C(=O)OCC)C1c1ccc(Cl)cc1`, the outcome in experiment [4], in experiment [5] and in experiment [7] was Active. The Activity in experiment [9] was determined as 25%.
Regarding `O=C(O)c1cc(/N=N/c2ccc(S(=O)(=O)Nc3ccccn3)cc2)ccc1O`, the result in [4], in experiment [5] and in experiment [7] was Active.
As to `CCOC(=O)C1=C(C)NC(C)=C(C(=O)OCC)C1c1ccccc1`, the outcome in [4], in experiment [5] and in experiment [7] was Active. Further, in experiment [9], the Activity worked out at 25%.
As for `COC(=O)C1=C(C)NC(C)=C(C(=O)OC)C1c1ccccc1[N+](=O)[O-]`, the outcome in experiment [4], in experiment [5] and in experiment [7] was Active.
